Activity calls are given as the source filed them. The rule behind the calls is not given here.
What was measured:
[1] = target: Amyloid-beta precursor protein (Homo sapiens) (UniProt P05067); assay: Inhibition of HFIP-pretreated amyloid beta (1 to 42) (unknown origin) self-aggregation at 20 uM after 72 hrs by uranyl acetate staining based transmission electron microscopy
In short: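 Aβ1-42 was incubated alone or with compound for 72 h at 37 °C. Fibril formation was then examined by transmission electron microscopy, with curcumin as positive control.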

[2] = target: Amyloid-beta precursor protein (Homo sapiens) (UniProt P05067); assay: Inhibition of HFIP-pretreated amyloid beta (1 to 42) (unknown origin) self-aggregation at 20 uM after 48 hrs by thioflavin-T fluorescence assay
[3] = Apparent clearance in Sprague-Dawley rat plasma at 25 mg/kg, iv by HPLC analysis; format: ADME, organism-based; conditions: read-out: CL(app)
In short: (§1)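 Male Sprague–Dawley rats were given a single intravenous dose of 25 mg/kg. Drug levels were followed by microdialysis of blood and brain, alongside plasma. AUC0–t, AUC0–∞, MRT and CLz were derived from the concentration–time curves, n=6, reported as mean ± SD.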

[4] = target: Voltage-gated inwardly rectifying potassium channel KCNH2 (Homo sapiens, UniProt Q12809); assay: Inhibition of human ERG expressed in CHO cells incubated for 1 min at -80 mV holding potential by manual patch clamp assay; format: cell-based
Mus musculus [5] = assay: Cognition enhancement in aluminium trichloride-induced amnesia mouse model assessed as total swimming time at 8 mg/kg administered via gastric gavage for 30 days by SMG-2 programmable water maze test (reference value: 115 +/- 19 secs); format: functional
[6] = AUC (0 to t) in Sprague-Dawley rat plasma at 25 mg/kg, iv by HPLC analysis; format: ADME, organism-based; in short: as §1
[7] = Stability of compound in human liver microsomes measured up to 60 mins by HPLC analysis; format: ADME, Microsome; conditions: 1 h
In short: (§2)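 The compound was incubated separately in human plasma, human liver microsomes, simulated gastric fluid and simulated intestinal fluid. Remaining compound was quantified by HPLC at 5, 15, 30, 45 and 60 min.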

[8] = MRT in Sprague-Dawley rat blood dialysis at 25 mg/kg, iv by HPLC analysis; format: ADME, organism-based; conditions: blood dialysate; in short: as §1
[9] = target: Amyloid-beta precursor protein (Homo sapiens) (UniProt P05067); assay: Inhibition of HFIP-pretreated amyloid beta (1 to 42) (unknown origin) self-aggregation at 20 uM after 24 hrs by thioflavin-T fluorescence assay relative to control
[10] = AUC (0 to infinity) in Sprague-Dawley rat plasma at 25 mg/kg, iv by HPLC analysis; format: ADME, organism-based; set-up: dose 25 mg/kg, time infinity, route intravenous; in short: as §1
Danio rerio [11] = species on record: Danio rerio; assay: Cognition enhancement in aluminium chloride-induced Alzheimer's disease zebra fish model assessed as Dyskinesia recovery rate at 5 uM treated from 3 dpf to 5 dpf relative to control; format: functional
In short: (§3)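 Zebrafish larvae were exposed to 150 µM AlCl₃ from 3 to 5 dpf and co-treated with compound at 1, 5 or 25 µM over the same window, 30 fish per group. DRR and RE values were calculated from the average swimming speed of treated fish.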

A549 = assay: Cytotoxicity against human A549 cells assessed as reduction in cell viability incubated for 24 hrs by MTT assay; format: cell-based; conditions: A549, 24 h
[12] = Metal chelating activity assessed as compound-Cu2+ complex formation by measuring decrease in absorption with spectral shift to red end at 25 uM incubated for 5 mins in presence of 25 uM CuCl2 by UV-visible spectrophotometry
MCF7 = assay: Cytotoxicity against human MCF7 cells assessed as reduction in cell viability incubated for 24 hrs by MTT assay; format: cell-based; conditions: MCF7, 24 h
Mus musculus [13] = assay: Cognition enhancement in aluminium trichloride-induced amnesia mouse model assessed as error times at 8 mg/kg administered via gastric gavage for 30 days by SMG-2 programmable water maze test (reference value: 20.7 +/- 4.8 secs); format: functional
[14] = MRT in Sprague-Dawley rat plasma at 25 mg/kg, iv by HPLC analysis; format: ADME, organism-based; in short: as §1
Mus musculus [15] = assay: Cognition enhancement in aluminium trichloride-induced amnesia mouse model assessed as error times at 0.5 mg/kg administered via gastric gavage for 30 days by SMG-2 programmable water maze test (reference value: 20.7 +/- 4.8 secs); format: functional
[16] = MRT in Sprague-Dawley rat brain at 25 mg/kg, iv by HPLC analysis; format: ADME, organism-based; in short: as §1
[17] = Ratio of drug level in Sprague-Dawley rat brain to plasma at 25 mg/kg, iv by HPLC analysis; format: ADME, organism-based; conditions: read-out: BPR
In short: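 Male Sprague–Dawley rats received 25 mg/kg intravenously, with blood and brain sampled by microdialysis. The brain/plasma exposure ratio was calculated from AUC0–∞ measured in brain and plasma dialysates.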

Danio rerio [18] = species on record: Danio rerio; assay: Cognition enhancement in aluminium chloride-induced Alzheimer's disease zebra fish model assessed as Dyskinesia recovery rate treated from 3 dpf to 5 dpf; format: functional, organism-based; in short: as §3
Mus musculus [19] = assay: Cognition enhancement in scopolamine-induced amnesia mouse model assessed as total swimming distance at 25 mg/kg, iv administered once daily for 18 days measured after 50 mins at 5th day of training session by Morris water maze test (reference value: 785+/-351 cm); format: functional
Danio rerio [20] = species on record: Danio rerio; assay: Cognition enhancement in aluminium chloride-induced Alzheimer's disease zebra fish model assessed as Dyskinesia recovery rate at 1 uM treated from 3 dpf to 5 dpf relative to control; format: functional; in short: as §3
[21] = target: Amyloid-beta precursor protein (Homo sapiens) (UniProt P05067); assay: Inhibition of HFIP-pretreated amyloid beta (1 to 42) (unknown origin) self- aggregation at 20 uM after 72 hrs by thioflavin-T fluorescence assay relative to control
[22] = Stability of compound in human plasma measured up to 60 mins by HPLC analysis; format: ADME, cell-free; conditions: 1 h; in short: as §2
Mus musculus [23] = assay: Cognition enhancement in aluminium trichloride-induced amnesia mouse model assessed as error times at 2 mg/kg administered via gastric gavage for 30 days by SMG-2 programmable water maze test (reference value: 20.7 +/- 4.8 secs); format: functional
[24] = Stability of the compound in simulated intestinal fluid measured up to 60 mins by HPLC analysis; format: ADME; conditions: simulated gi fluid, 1 h; in short: as §2
[25] = Metal chelating activity assessed as compound-Fe2+ complex formation at 25 uM incubated for 5 mins in presence of 25 uM FeSO4 by UV-visible spectrophotometry
Mus musculus [26] = assay: Cognition enhancement in aluminium trichloride-induced amnesia mouse model assessed as total swimming time at 0.5 mg/kg administered via gastric gavage for 30 days by SMG-2 programmable water maze test (reference value: 115 +/- 19 secs); format: functional
N2a = assay: Cytotoxicity against mouse Neuro2a cells assessed as reduction in cell viability incubated for 24 hrs by MTT assay; format: cell-based
Danio rerio [27] = species on record: Danio rerio; assay: Cognition enhancement in aluminium chloride-induced Alzheimer's disease zebra fish model assessed as Response efficiency at 25 uM treated from 3 dpf to 5 dpf relative to control; format: functional; in short: as §3
[28] = AUC (0 to infinity) in Sprague-Dawley rat brain at 25 mg/kg, iv by HPLC analysis; format: ADME, organism-based; set-up: dose 25 mg/kg, route intravenous, time infinity; in short: as §1
[29] = AUC (0 to t) in Sprague-Dawley rat brain at 25 mg/kg, iv by HPLC analysis; format: ADME, organism-based; in short: as §1
Danio rerio [30] = species on record: Danio rerio; assay: Cognition enhancement in aluminium chloride-induced Alzheimer's disease zebra fish model assessed as Response efficiency at 5 uM treated from 3 dpf to 5 dpf relative to control; format: functional; in short: as §3
[31] = AUC (0 to infinity) in Sprague-Dawley rat blood dialysis at 25 mg/kg, iv by HPLC analysis; format: ADME, organism-based; set-up: dose 25 mg/kg, route intravenous, time infinity; conditions: blood dialysate; in short: as §1
Danio rerio [32] = species on record: Danio rerio; assay: Cognition enhancement in aluminium chloride-induced Alzheimer's disease zebra fish model assessed as Dyskinesia recovery rate at 25 uM treated from 3 dpf to 5 dpf relative to control; format: functional; in short: as §3
[33] = Apparent clearance in Sprague-Dawley rat blood dialysis at 25 mg/kg, iv by HPLC analysis; format: ADME, organism-based; conditions: blood dialysate, read-out: CL(app); in short: as §1
[34] = Stability of the compound in simulated gastric fluid measured up to 60 mins by HPLC analysis; format: ADME; conditions: simulated gi fluid, 1 h; in short: as §2
Mus musculus [35] = assay: Cognition enhancement in scopolamine-induced amnesia mouse model assessed as escape latency at 25 mg/kg, iv administered once daily for 18 days measured after 50 mins at 5th day of training session by Morris water maze test (reference value: 63.2+/-21.1 secs); format: functional
Danio rerio [36] = species on record: Danio rerio; assay: Cognition enhancement in aluminium chloride-induced Alzheimer's disease zebra fish model assessed as Response efficiency at 1 uM treated from 3 dpf to 5 dpf relative to control; format: functional; in short: as §3
[37] = AUC (0 to t) in Sprague-Dawley rat blood dialysis at 25 mg/kg, iv by HPLC analysis; format: ADME, organism-based; conditions: blood dialysate; in short: as §1
hERG (KCNH2) = hERG (KCNH2) (Homo sapiens, UniProt Q12809); assay: Inhibition of human ERG expressed in CHO cells at 0.1 uM incubated for 1 min at -80 mV holding potential by manual patch clamp assay relative to control; format: cell-based; conditions: CHO cells expressing human ERG
Chain of hERG (KCNH2) (Q12809 whole entry): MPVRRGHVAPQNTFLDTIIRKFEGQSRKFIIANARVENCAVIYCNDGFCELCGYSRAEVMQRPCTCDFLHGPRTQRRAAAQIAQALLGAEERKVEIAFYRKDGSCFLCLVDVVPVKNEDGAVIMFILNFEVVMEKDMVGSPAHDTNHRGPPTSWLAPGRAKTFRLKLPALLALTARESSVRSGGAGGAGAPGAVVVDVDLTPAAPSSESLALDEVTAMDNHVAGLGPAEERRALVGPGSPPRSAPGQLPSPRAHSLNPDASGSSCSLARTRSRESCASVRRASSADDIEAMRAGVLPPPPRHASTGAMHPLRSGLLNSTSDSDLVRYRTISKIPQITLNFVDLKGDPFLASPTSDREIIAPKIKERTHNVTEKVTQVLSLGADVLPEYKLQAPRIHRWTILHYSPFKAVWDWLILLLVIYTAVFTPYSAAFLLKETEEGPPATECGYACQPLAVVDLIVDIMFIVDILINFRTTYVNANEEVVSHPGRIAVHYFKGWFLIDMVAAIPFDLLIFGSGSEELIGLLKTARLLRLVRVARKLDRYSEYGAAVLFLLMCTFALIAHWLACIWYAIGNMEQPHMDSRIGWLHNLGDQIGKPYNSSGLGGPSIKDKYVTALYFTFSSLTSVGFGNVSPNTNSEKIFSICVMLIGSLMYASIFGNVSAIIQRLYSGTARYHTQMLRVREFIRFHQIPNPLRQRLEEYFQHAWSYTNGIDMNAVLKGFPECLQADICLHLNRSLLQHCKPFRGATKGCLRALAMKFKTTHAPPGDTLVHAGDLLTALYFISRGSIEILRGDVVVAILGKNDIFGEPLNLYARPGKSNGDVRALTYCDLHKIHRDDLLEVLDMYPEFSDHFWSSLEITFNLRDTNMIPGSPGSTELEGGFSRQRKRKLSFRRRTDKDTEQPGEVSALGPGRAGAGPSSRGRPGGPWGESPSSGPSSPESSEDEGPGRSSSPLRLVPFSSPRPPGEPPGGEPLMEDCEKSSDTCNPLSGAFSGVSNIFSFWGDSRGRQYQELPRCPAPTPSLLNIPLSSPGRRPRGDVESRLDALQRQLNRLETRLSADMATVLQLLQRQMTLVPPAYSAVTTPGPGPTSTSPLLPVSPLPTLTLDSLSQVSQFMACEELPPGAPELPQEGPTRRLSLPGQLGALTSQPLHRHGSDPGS

Chain of Amyloid-beta precursor protein (Homo sapiens) (P05067 whole entry): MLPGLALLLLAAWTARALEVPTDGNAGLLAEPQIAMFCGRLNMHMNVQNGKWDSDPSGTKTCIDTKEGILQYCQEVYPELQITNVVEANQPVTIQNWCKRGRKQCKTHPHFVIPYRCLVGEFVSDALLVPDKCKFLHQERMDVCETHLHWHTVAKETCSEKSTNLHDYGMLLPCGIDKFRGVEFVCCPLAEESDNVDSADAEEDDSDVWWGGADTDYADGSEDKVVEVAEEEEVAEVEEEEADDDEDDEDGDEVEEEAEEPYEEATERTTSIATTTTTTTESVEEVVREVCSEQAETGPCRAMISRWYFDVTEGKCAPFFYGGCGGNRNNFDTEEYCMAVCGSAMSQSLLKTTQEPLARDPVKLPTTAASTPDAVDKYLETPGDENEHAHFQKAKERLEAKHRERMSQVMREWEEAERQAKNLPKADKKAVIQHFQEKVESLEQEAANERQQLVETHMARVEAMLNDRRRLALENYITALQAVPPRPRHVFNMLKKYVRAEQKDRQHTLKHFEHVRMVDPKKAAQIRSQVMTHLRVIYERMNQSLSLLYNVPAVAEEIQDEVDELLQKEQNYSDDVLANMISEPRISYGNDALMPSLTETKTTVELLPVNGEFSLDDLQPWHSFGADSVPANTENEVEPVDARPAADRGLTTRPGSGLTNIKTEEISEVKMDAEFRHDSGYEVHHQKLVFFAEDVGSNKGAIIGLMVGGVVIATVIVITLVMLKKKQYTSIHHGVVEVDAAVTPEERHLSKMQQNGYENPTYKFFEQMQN
Chain of Voltage-gated inwardly rectifying potassium channel KCNH2 (Q12809 whole entry): as the sequence (Q12809 whole entry) above

## COc1cc(/C=C/C(=O)CC(=O)/C=C/c2ccc(O)c(OC)c2)ccc1O
[1]
  inhibition: Active

## CCN(C)C(=O)Oc1cc(C(C)N(C)C)cc2cccnc12 (configuration not stated)
[2]
  inhibition: 55.9%
[3]
  clearance: 62 mL/min/kg
[4]
  IC50: > 30 µM
Mus musculus [5]
  Time: 79 s
[6]
  AUC(0-t): 7410 ng·h/mL
[7]
  Stability: Stable
[8]
  MRT: 1.16 h
[9]
  inhibition: 31.3%
[10]
  AUC(0-inf): 7460 ng·h/mL
Danio rerio [11]
  Activity: 99.3%
A549
  IC50: > 20 µM
[12]
  Activity: inactive
MCF7
  IC50: > 20 µM
Mus musculus [13]
  Time: 16.8 s
[14]
  MRT: 1.53 h
Mus musculus [15]
  Time: 15.1 s
[16]
  MRT: 0.947 h
[17]
  Kp: 0.524
Danio rerio [18]
  Activity: Dose-dependent effect
Mus musculus [19]
  Activity: 520 cm
Danio rerio [20]
  Activity: 70.8%
[21]
  inhibition: 66.1%
[22]
  Stability: Stable
Mus musculus [23]
  Time: 18.1 s
[24]
  Stability: Stable
[25]
  Activity: inactive
Mus musculus [26]
  Time: 73 s
N2a
  IC50: > 20 µM
Danio rerio [27]
  Activity: 70.2%
[28]
  AUC(0-inf): 1270 ng·h/mL
[29]
  AUC(0-t): 1260 ng·h/mL
Danio rerio [30]
  Activity: 161.4%
[31]
  AUC(0-inf): 2450 ng·h/mL
Danio rerio [32]
  Activity: 121%
[33]
  clearance: 190 mL/min/kg
[34]
  Stability: Stable
[1]
  inhibition: Active
Mus musculus [35]
  Time: 43.8 s
Danio rerio [36]
  Activity: 112.4%
[37]
  AUC(0-t): 2430 ng·h/mL

## COc1cc(N)c(Cl)cc1C(=O)N[C@H]1CCN(CCCOc2ccc(F)cc2)C[C@H]1OC [REL-CISAPRIDE]
hERG (KCNH2)
  inhibition at 1 min, 0.1 µM: 89%
